For three molecules, IC50, MFC and MIC results are on record in ChEMBL document CHEMBL1136527, “Antifungal activity of a Candida albicans GGTase I inhibitor-alanine conjugate. Inhibition of Rho1p prenylation in C. albicans” (Bioorg Med Chem Lett, 2003).

The term IC50 denotes the point on the concentration scale where inhibition reaches its midpoint. A low value points to higher potency. In general, MFC refers to the lowest tested concentration that kills the fungus rather than only halting it. What is called MIC is the lowest concentration that inhibits growth of the organism. Low readings indicate greater potency, high ones weaker potency.

In assay [1] the target is Geranylgeranyl transferase type I (Candida albicans). Nature of the assay: Inhibition of Candida albicans Geranylgeranyl transferase type I.
Assay [2] deals with Candida albicans. Nature of the assay: Fungicidal activity against Candida albicans. It counts as functional.
Assay [3] has as its system Candida albicans. As to the kind of experiment: Inhibitory of Candida albicans. It counts as functional. In outline: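 MIC against C. albicans SC5314 in YNBGlc medium: yeast nitrogen base without amino acids, supplemented with histidine, methionine, tryptophan, glutamine and 2% glucose.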
For assay [4], the target named is Protein farnesyltransferase (Candida albicans). As to the kind of experiment: Inhibition of Candida albicans Farnesyltransferase.
The test system of assay [5] is Candida albicans. As to the kind of experiment: Inhibition of Candida albicans after addition of amino acids at 1 mM. It counts as functional. In a few lines: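 MIC against C. albicans SC5314 in YNBGlc medium (YNB without amino acids plus histidine, methionine, tryptophan, glutamine, 2% glucose), further supplemented with an amino acid mixture at 1mM final, to compete for permease uptake.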

Values after ≈ are worked out from the molar mass of the structure shown.

In assay [1], `COC(=O)[C@H](CC(C)C)NC(=O)C1(c2ccccc2)CCN(C(=O)[C@@H](N)CS)CC1` came in with an IC50 of 5 nM. The molecule also gave an MFC with Candida albicans [2] of more than 128 µg/mL. Also, the MIC against Candida albicans [3] is more than 128 µg/mL.

For `CC(C)C[C@H](NC(=O)C1(c2ccccc2)CCN(C(=O)[C@@H](N)CS)CC1)C(=O)O`, the IC50 in assay [4] is 200 nM; in assay [1], less than 5 nM. Further, the MFC in the assay with Candida albicans [2] is more than 128 µg/mL. The minimum inhibitory concentration (MIC) in the assay on Candida albicans [3] was more than 128 µg/mL.

Regarding `CC(C)C[C@H](NC(=O)C1(c2ccccc2)CCN(C(=O)[C@@H](N)CS)CC1)C(=O)N[C@@H](C)C(=O)O`, the IC50 in assay [4] was 3000 nM; in assay [1], 10 nM. In the assay with Candida albicans [2], the MFC was 2 µg/mL (≈ 4.06 µM). Besides, the MIC in the assay on Candida albicans [5] is more than 64 µg/mL; in the assay with Candida albicans [3] it was 1 µg/mL (≈ 2.03 µM).
